The values below come from ChEMBL document CHEMBL4138239, “Anti-inflammatory Dimeric 2-(2-Phenylethyl)chromones from the Resinous Wood of Aquilaria sinensis” (J Nat Prod, 2018).

In one data set the test system is RAW264.7. The data set can be described thus: Cytotoxicity against mouse RAW264.7 cells assessed as effect on cell viability up to 80 uM after 24 hrs by MTT assay. Format: cell-based. The settings on record: raw264.7, 24 h. A digest of the protocol:
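Viability or proliferation of RAW264.7 cells was measured by MTT. Compounds were tested at up to 80 μM alongside LPS treatment for 24 h. They were made as DMSO stocks, with final DMSO below 0.2%. The assay was run to test whether lower NO reflected loss of cells.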
A general note: Tetrazolium assays rely on reduction of a dye to a coloured formazan, in cell work by metabolically active cells.
For `O=c1cc(CCc2ccccc2)oc2c1[C@H]1c3ccc4c(=O)cc(CCc5ccccc5)oc4c3O[C@H]([C@H]1O)[C@@H]2O`, the Activity entry is “Non-Toxic”.
Still for that read-out and setting: to `COc1ccc(CCc2cc(=O)c3c(o2)[C@@H](O)[C@@H]2Oc4c(c(O)cc5c(=O)cc(CCc6ccc(OC)cc6)oc45)[C@H]3[C@@H]2O)cc1` belongs “Non-Toxic”; to `COc1ccc2oc(CCc3ccc(OC)c4c3[C@@H]3c5c(oc(CCc6ccccc6)cc5=O)[C@@H](O)[C@H](O4)[C@H]3O)cc(=O)c2c1`, “Non-Toxic”.
On the same count and under the same terms, under `COc1ccc(CCc2cc(=O)c3c(o2)[C@@H](O)[C@@H]2Oc4ccc5oc(CCc6ccccc6)cc(=O)c5c4[C@H]3[C@@H]2O)cc1` stands “Non-Toxic”; under `COc1ccc(CCc2cc(=O)c3c(o2)[C@H](O)[C@H]2Oc4c(OC)ccc(CCc5cc(=O)c6cc(OC)ccc6o5)c4[C@@H]3[C@H]2O)cc1`, “Non-Toxic”; under `COc1ccc2oc(CCc3ccc(OC)c4c3[C@H]3c5c(oc(CCc6ccccc6)cc5=O)[C@H](O)[C@@H](O4)[C@@H]3O)cc(=O)c2c1`, “Non-Toxic”.
Regarding `O=c1cc(CCc2ccccc2)oc2c1[C@@H]1c3ccc4c(=O)cc(CCc5ccccc5)oc4c3O[C@@H]([C@@H]1O)[C@H]2O`, the Activity entry is listed as “Non-Toxic”.
The same measure, in the same setting: to `O=c1cc(CCc2ccccc2)oc2c1[C@H]1c3c(ccc4oc(CCc5ccccc5)cc(=O)c34)O[C@H]([C@H]1O)[C@@H]2O` belongs “Non-Toxic”.
On to `O=c1cc(CCc2ccccc2)oc2c1[C@@H]1c3c(ccc4oc(CCc5ccccc5)cc(=O)c34)O[C@@H]([C@@H]1O)[C@H]2O`, for which the Activity result is given as “Non-Toxic”.
Turning to `COc1ccc2oc(CCc3ccc4c(c3)O[C@H]3[C@H](O)[C@@H]4c4c(oc(CCc5ccccc5)cc4=O)[C@@H]3O)cc(=O)c2c1`, the Activity result is “Non-Toxic”.

The subject of another data set is RAW264.7. As to the kind of experiment: Antiinflammatory activity in mouse RAW264.7 cells assessed as inhibition of LPS-induced nitric oxide production after 24 hrs by Griess assay. It is filed as functional, cell-based. To be noted: RAW264.7, 24 h. The method, boiled down:
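RAW264.7 cells were obtained from the Peking Union Medical College Cell Bank and stimulated with LPS. Nitric oxide production was measured in the presence of test compounds. Compounds were made as DMSO stocks, with final DMSO below 0.2%. IC50 values are given as mean ± SD of three independent experiments. A positive control was included.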
On the technique in general: Griess reagent forms a coloured azo dye with nitrite.
With `O=c1cc(CCc2ccccc2)oc2c1[C@H]1c3ccc4c(=O)cc(CCc5ccccc5)oc4c3O[C@H]([C@H]1O)[C@@H]2O`, the IC50 (in general, the point on the concentration scale where inhibition reaches its midpoint) worked out at 8.8 µM.
In the case of `COc1ccc(CCc2cc(=O)c3c(o2)[C@@H](O)[C@@H]2Oc4c(c(O)cc5c(=O)cc(CCc6ccc(OC)cc6)oc45)[C@H]3[C@@H]2O)cc1`, the IC50 worked out at 10.5 µM.
In the case of `COc1ccc2oc(CCc3ccc(OC)c4c3[C@@H]3c5c(oc(CCc6ccccc6)cc5=O)[C@@H](O)[C@H](O4)[C@H]3O)cc(=O)c2c1`, the IC50 was 8.5 µM.
In the case of `COc1ccc(CCc2cc(=O)c3c(o2)[C@@H](O)[C@@H]2Oc4ccc5oc(CCc6ccccc6)cc(=O)c5c4[C@H]3[C@@H]2O)cc1`, the IC50 turned out to be 9.3 µM.
The same measure, in the same setting: to `COc1ccc(CCc2cc(=O)c3c(o2)[C@H](O)[C@H]2Oc4c(OC)ccc(CCc5cc(=O)c6cc(OC)ccc6o5)c4[C@@H]3[C@H]2O)cc1` belongs 7 µM; to `COc1ccc2oc(CCc3ccc(OC)c4c3[C@H]3c5c(oc(CCc6ccccc6)cc5=O)[C@H](O)[C@@H](O4)[C@@H]3O)cc(=O)c2c1`, 8.5 µM.
On to `O=c1cc(CCc2ccccc2)oc2c1[C@@H]1c3ccc4c(=O)cc(CCc5ccccc5)oc4c3O[C@@H]([C@@H]1O)[C@H]2O`, for which the IC50 came to 8.6 µM.
Same read-out and setting: to `COc1ccc(CCc2cc(=O)c3c(O)c(O)c(O)c(Cl)c3o2)cc1` belongs 4.4 µM; to `O=c1cc(CCc2ccccc2)oc2c1[C@H]1c3c(ccc4oc(CCc5ccccc5)cc(=O)c34)O[C@H]([C@H]1O)[C@@H]2O`, 7.6 µM.
Consider `O=c1cc(CCc2ccccc2)oc2c1[C@@H]1c3c(ccc4oc(CCc5ccccc5)cc(=O)c34)O[C@@H]([C@@H]1O)[C@H]2O`, for which the half-maximal inhibitory concentration (IC50) came out at 11.5 µM.
On the same count and under the same terms, under `COc1ccc2oc(CCc3ccc4c(c3)O[C@H]3[C@H](O)[C@@H]4c4c(oc(CCc5ccccc5)cc4=O)[C@@H]3O)cc(=O)c2c1` stands 12 µM.
